High-throughput results: PubChem BioAssay, Johns Hopkins Ion Channel Center
KCNQ1 inh – human KCNQ1 channel inhibition. AID 2642. P51787. CHO-K1 KCNQ1, FluxOR thallium flux fluorescence; stronger effect = higher value. hit rate 1.3% among 310,000. B-score at 10 µM;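 active = compounds whose thallium flux B-score, printed positive for inhibition, exceeds three library SD while starting fluorescence stays within three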;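 note: channel opened by potassium depolarization with thallium stimulus after 20 min compound exposure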
Target sequence (P51787 whole entry, looked up): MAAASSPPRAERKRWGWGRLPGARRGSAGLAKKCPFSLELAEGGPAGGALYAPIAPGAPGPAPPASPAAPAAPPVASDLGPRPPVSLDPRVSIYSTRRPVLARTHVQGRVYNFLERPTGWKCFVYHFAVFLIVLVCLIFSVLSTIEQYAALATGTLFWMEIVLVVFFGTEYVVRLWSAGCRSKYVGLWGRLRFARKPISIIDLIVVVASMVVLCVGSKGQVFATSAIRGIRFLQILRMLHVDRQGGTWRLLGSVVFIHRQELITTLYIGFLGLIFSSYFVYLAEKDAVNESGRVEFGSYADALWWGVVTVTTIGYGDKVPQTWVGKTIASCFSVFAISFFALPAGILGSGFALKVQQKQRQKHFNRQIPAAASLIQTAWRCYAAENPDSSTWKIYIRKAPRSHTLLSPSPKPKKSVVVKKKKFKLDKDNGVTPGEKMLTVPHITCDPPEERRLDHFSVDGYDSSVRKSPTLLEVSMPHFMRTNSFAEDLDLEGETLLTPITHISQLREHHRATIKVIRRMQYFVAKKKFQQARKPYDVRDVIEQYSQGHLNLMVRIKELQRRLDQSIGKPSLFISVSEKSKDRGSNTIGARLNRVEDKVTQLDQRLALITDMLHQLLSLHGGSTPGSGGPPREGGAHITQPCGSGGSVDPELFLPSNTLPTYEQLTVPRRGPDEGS
hERG protect – shields human hERG channel from block by proarrhythmic agents | AID 1511 | hit rate 0.51% among 310,000 | CHO-hERG, FluxOR thallium flux, dofetilide IC70 present | Q12809 | activation (rescue from dofetilide block), less the hit threshold, % at 10 µM;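 active = activation above the mean of controls blocked by dofetilide plus 5 SD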;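 note: thallium influx through hERG after potassium depolarization seen as dye fluorescence rise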
Kir21 inh – Kir2.1 (mouse) channel inhibition. B-score at 10 µM. P35561. HEK293-Kir2.1, FluxOR thallium flux fluorescence; stronger effect = lower value. AID 1672. hit rate 0.85% among 310,000;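 active = fluorescence ratio B-score at or below minus 3 SD of library scores, with starting-brightness B-score within 2 SD, cut at about -4.2 in these data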;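 note: channel flux triggered by added potassium and thallium sulfate stimulus; B-score of peak minus minimum fluorescence over baseline after thallium stimulus; more negative B-score means stronger Kir2.1 block with less thallium influx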
KCNK9 block – blocks the human KCNK9 two-pore domain potassium channel; B-score at 10 µM; HEK293 KCNK9, FluxOR thallium flux fluorescence; stronger effect = lower value; hit rate 1.2% among 310,000;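 active = ratio B-score over 3 SD below the library mean, with starting fluorescence within 5 SD of its mean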;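 note: negative B-score means less thallium flux so channel inhibition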
KCNQ1 pot – human KCNQ1 channel potentiation or activation; P51787; CHO-K1 KCNQ1, thallium flux FluxOR fluorescence; stronger effect = higher value; B-score at 10 µM; hit rate 0.35% among 310,000; AID 2648;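 active = fluorescence ratio B-score, a plate-corrected score, at least three library SD, with initial intensity B-score within 5 SD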
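Material: CHO-K1 cells stably expressing KCNQ1. Medium: assay buffer for compound exposure, DMSO matched across wells. Reagent: K+/Tl+ depolarizing stimulus. Compound dosing: single-concentration screen. Times: 37 °C overnight plating, 90-min dark dye load, 20-min compound pretreatment. Technique: FluxOR Tl+ flux fluorescence.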
KCNK3 block – human KCNK3 channel inhibition, primary screen. O14649. CHO-KCNK3 thallium flux, FluxOR fluorescence; stronger effect = lower value. B-score at 10 µM. hit rate 0.84% among 340,000;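 active = B-score under library mean minus 4 SD, starting fluorescence ratio at most library mean plus 5 SD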;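 note: more negative B-score means stronger inhibition of thallium flux through KCNK3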
KCNQ1 block val – reconfirmed blocker of the human KCNQ1 potassium channel | shares compounds with KCNQ1 inh | KCNQ1 cell line, FluxOR thallium flux fluorescence | inhibition, % at 10 µM | hit rate 93% among 1,600;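 active = primary screen active, with duplicate mean exceeding buffer control mean plus 3 SD of buffer wells, cut at about 28% in these data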;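 note: 0% = buffer control ratio and 100% = XE991 inhibitor control ratio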
CHO Tl flux – activity in parental CHO cells lacking KCNQ1 | parental CHO-K1, FluxOR thallium flux fluorescence ratio; stronger effect = lower value; zero means no signal rise above baseline | fluorescence ratio (Tl flux) at 10 µM | hit rate 21% among 1,600 | shares compounds with KCNQ1 inh;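 active = mean of duplicate thallium-flux fluorescence ratios in parental host cells more than 5 SD below the buffer control mean, cut at about 0.38 in these data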;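 note: ratio is peak minus minimum fluorescence divided by baseline fluorescence; actives read low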
KCNQ1 APC inh – blocks human KCNQ1 current in automated patch clamp; shares compounds with KCNQ1 inh; KCNQ1-CHO cells; calls only at 10 µM; hit rate 20% among 490; AID 624120;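 active = KCNQ1 current drop exceeding 3 SD of negative control wells, seen in both duplicate runs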;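 note: steady state current during a 2 s step from -80 to +40 mV; negative values mean current inhibition and positive values mean potentiation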
KCNQ2 inh – KCNQ1 inhibitor that also blocks rat KCNQ2 channel; shares compounds with KCNQ1 inh; KCNQ2 cells, FluxOR thallium flux fluorescence; inhibition, % at 10 µM; hit rate 71% among 1,600;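 active = mean percent inhibition of the KCNQ2 thallium signal more than 5 SD above the buffer-only control wells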;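 note: KCNQ2 expressed in CHO cells; 0% = buffer control wells and 100% = XE-991 inhibitor control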
KCNQ1 KCNE1 spec – human KCNQ1/KCNE1 inhibition in KCNQ1 specificity screen. hit rate 77% among 1,600. inhibition, % at 10 µM. shares compounds with KCNQ1 inh. KCNQ1/KCNE1 cells, FluxOR thallium flux fluorescence;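 active = mean percent inhibition of duplicate wells above the buffer-only control mean plus 3 SD of those controls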;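 note: 0% = buffer only wells and 100% = XE-991 inhibitor control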
Numbers without * were called inactive; i = inactive; nt = no result shown; + = active, no number. Rows were chosen to be rich in hits. Some 3.7% of all compounds tested hit in one or more screens of this group.

SMILES	KCNQ1 inh	hERG protect	Kir21 inh	KCNK9 block	KCNQ1 pot	KCNK3 block	KCNQ1 block val	CHO Tl flux	KCNQ2 inh	KCNQ1 KCNE1 spec	others
Cc1nc(N2CCC(C)CC2)c2c(C)c(C(=O)Nc3ccc(C)c(F)c3)sc2n1	7*	-27.6	1.13	i	i	i	113.5*	0.416	140.0%*	63.5%*	KCNQ1 APC inh=i
Cc1ccc(-c2nc3ccccc3c(=O)o2)cc1	i	-10.6	0.71	i	i	i	nt	nt	nt	nt
Cc1c(C)n(C(=O)CSc2nc3ccccc3[nH]2)c2ccccc12	7*	0.6	0.14	i	i	i	139.0*	0.394	123.7%*	190.0%*	KCNQ1 APC inh=i
CC(C)N1CCc2c(sc(NC(=S)NC(=O)c3ccccc3)c2C#N)C1	7*	-16.0	-3.45	i	i	i	0.0	0.503	i	48.5%*
O=c1oc2c(-c3cccc(F)c3)cc(O)cc2s1	11*	-11.5	0.07	i	i	i	73.5*	0.512	i	64.0%*
O=C(NCc1cccnc1)C(=O)Nc1nc(C23CC4CC(CC(C4)C2)C3)cs1	i	-15.5	-1.14	i	i	i	nt	nt	nt	nt
CC(OC(=O)/C=C/c1ccccc1Cl)C(=O)NC1CCCCC1C (centres undefined)	i	-8.4	0.93	i	i	i	nt	nt	nt	nt
CCOC(=O)C1=C(C)NC(=O)NC1/C=C/c1ccccc1OC (centres undefined)	i	2.7	0.83	i	i	i	nt	nt	nt	nt
COc1ccc(-c2cc(C(=O)N3CCN(c4cccc(C)c4C)CC3)c3ccccc3n2)cc1OC	8*	-28.7	-0.68	i	i	i	60.5*	0.448	108.0%*	95.5%*
CC1CCN(CC(O)COCCC23CC4CC(CC(C4)C2)C3)CC1 (centres undefined)	7*	-8.7	-1.64	i	i	i	72.5*	0.376*	79.0%*	76.5%*
Cc1ccc(SCCNC(=S)Nc2cc(C)cc(C)c2)cc1	9*	-19.8	-0.24	i	i	i	69.0*	0.5	71.3%*	77.0%*
FC(F)(F)c1nc(SCc2ccc(Cl)cc2Cl)n[nH]1	6*	-18.4	1.08	i	i	i	0.0	0.476	i	i
CC(=NNC(=S)N1CC2CCC(CC2)C1)c1ccncn1	nt	nt	nt	nt	nt	i	nt	nt	nt	nt
COc1cc(/C=N/NC(=O)C23CC4CC(CC(C4)C2)C3)cc(Br)c1O	i	-4.4	0.51	i	i	i	nt	nt	nt	nt
Cc1cc(C)cc(NC(=O)CSc2nc3ccccc3nc2N2CCCCC2)c1	6*	-9.4	0.35	i	i	i	68.5*	0.463	92.0%*	86.0%*
Cc1ccc(C)c(-c2cc(C(=O)Nc3nccs3)c3ccccc3n2)c1	8*	-8.4	0.37	-7.85*	i	i	88.0*	0.5	101.7%*	125.0%*	KCNQ1 APC inh=i
CC(C(=O)NCCS(=O)(=O)c1ccc(Br)cc1)S(=O)(=O)c1ccc(Cl)cc1 (centres undefined)	i	-0.9	-0.02	i	i	i	nt	nt	nt	nt
COc1ccc2c(c1)c(CC(=O)Nc1ccccc1OC)c(C)n2C(=O)c1ccc(Cl)cc1	7*	-7.0	0.43	i	i	i	43.0*	0.39	91.0%*	48.5%*
Cc1ccc(S(=O)(=O)NCC(=O)OC(C)C(=O)NC2CCCCC2C)cc1C (centres undefined)	nt	nt	nt	nt	nt	i	nt	nt	nt	nt
